Data reported in ChEMBL document CHEMBL1155415, “Synthesis, characterization, and in vitro antimicrobial activities of 5-alkenyl/hydroxyalkenyl-2-phenylamine-1,3,4-oxadiazoles and thiadiazoles” (2010).
Converted amounts (≈) assume the structure as drawn.

Columns and labels:
Format in all cases: functional
Staphylococcus aureus [1] = assay: Antibacterial activity against Staphylococcus aureus ATCC 25923 after 24 hrs by disc diffusion method
Method in brief: (§1)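 Agar disc diffusion. A standard inoculum of […] c.f.u./ml (0.5 McFarland) was spread evenly on agar. 6 mm Whatman no. 1 paper discs, dry-heat sterilized (140 °C, 1 h), were soaked in test compound and placed on nutrient agar. Plates were inverted and incubated 24 h at 37 °C. Read-out: diameter of the inhibition zone.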

Streptococcus pyogenes [2] = assay: Antibacterial activity against Streptococcus pyogenes after 24 hrs by disc diffusion method; method in brief: as §1
Klebsiella pneumoniae [3] = assay: Antibacterial activity against Klebsiella pneumoniae after 24 hrs by two fold dilution technique
Method in brief: (§2)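 Broth dilution MIC. Nutrient broth held log two-fold serial dilutions of compound and was inoculated with about 5 × 10⁵ c.f.u./ml of actively dividing bacteria. Incubation was 24 h at 37 °C, with growth checked visually and spectrophotometrically. MIC is the lowest concentration arresting growth.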

Pseudomonas aeruginosa [4] = assay: Antibacterial activity against Pseudomonas aeruginosa ATCC 27853 after 24 hrs by two fold dilution technique; details: ATCC 27853, 24 h; method in brief: as §2
Klebsiella pneumoniae [5] = assay: Antibacterial activity against Klebsiella pneumoniae after 18 to 24 hrs
Staphylococcus aureus [6] = assay: Antibacterial activity against Staphylococcus aureus ATCC 25923 after 24 hrs by two fold dilution technique; details: ATCC 25923, 24 h; method in brief: as §2
Aspergillus fumigatus [7] = assay: Antifungal activity against Aspergillus fumigatus after 48 hrs by two fold dilution technique
Method in brief: (§3)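 Broth MIC. Broth with log two-fold serial dilutions of compound was inoculated with about 1.6 × 10⁴–6 × 10⁴ c.f.u./ml of fungus and incubated 48 h at 35 °C. MIC is the lowest concentration arresting fungal growth.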

[8] = tested on: Trichophyton mentagrophytes; assay: Antifungal activity against Trichophyton mentagrophytes after 48 hrs by two fold dilution technique; method in brief: as §3
Candida albicans [9] = assay: Antifungal activity against Candida albicans after 48 hrs by two fold dilution technique; method in brief: as §3
Pseudomonas aeruginosa [10] = assay: Antibacterial activity against Pseudomonas aeruginosa ATCC 27853 after 24 hrs by disc diffusion method; method in brief: as §1
Candida albicans [11] = assay: Ratio of MFC to MIC for Candida albicans
Method in brief: (§4)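 MFC: 0.1 ml from each MIC tube was spread on agar and colonies were counted after 48 h at 35 °C. MFC is the lowest concentration killing 99.9% of the inoculum. The MFC/MIC ratio was then calculated to classify activity as fungistatic or fungicidal.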

Streptococcus pyogenes [12] = assay: Antibacterial activity against Streptococcus pyogenes after 18 to 24 hrs
[13] = tested on: Trichophyton mentagrophytes; assay: Ratio of MFC to MIC for Trichophyton mentagrophytes; method in brief: as §4
Escherichia coli [14] = assay: Antibacterial activity against Escherichia coli ATCC 25922 after 24 hrs by two fold dilution technique; details: ATCC 25922, 24 h; method in brief: as §2
Klebsiella pneumoniae [15] = assay: Antibacterial activity against Klebsiella pneumoniae after 24 hrs by disc diffusion method; method in brief: as §1
Streptococcus pyogenes [16] = assay: Antibacterial activity against Streptococcus pyogenes after 24 hrs by two fold dilution technique; method in brief: as §2
Talaromyces marneffei [17] = assay: Antifungal activity against Penicillium marneffei after 48 hrs by two fold dilution technique; method in brief: as §3
Aspergillus fumigatus [18] = assay: Antifungal activity against Aspergillus fumigatus after 48 hrs by disk diffusion method
Method in brief: (§5)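 Agar well diffusion with compounds in DMSO. The dish was lawned with a saline spore suspension, excess decanted, and dried 1 h at 37 °C. Wells were punched. Read-out: inhibition zone in mm. Griseofulvin served as standard and DMSO as negative control.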

Escherichia coli [19] = assay: Antibacterial activity against Escherichia coli ATCC 25922 after 18 to 24 hrs
Staphylococcus aureus [20] = assay: Antibacterial activity against Staphylococcus aureus ATCC 25923 after 18 to 24 hrs
[21] = tested on: Trichophyton mentagrophytes; assay: Antifungal activity against Trichophyton mentagrophytes after 48 hrs by disk diffusion method; method in brief: as §5
Pseudomonas aeruginosa [22] = assay: Antibacterial activity against Pseudomonas aeruginosa ATCC 27853 after 18 to 24 hrs
Escherichia coli [23] = assay: Antibacterial activity against Escherichia coli ATCC 25922 after 24 hrs by disc diffusion method; method in brief: as §1
Aspergillus fumigatus [24] = assay: Ratio of MFC to MIC for Aspergillus fumigatus; method in brief: as §4
Candida albicans [25] = assay: Antifungal activity against Candida albicans after 48 hrs by disk diffusion method; method in brief: as §5
Talaromyces marneffei [26] = assay: Antifungal activity against Penicillium marneffei after 48 hrs by disk diffusion method; method in brief: as §5
Talaromyces marneffei [27] = assay: Ratio of MFC to MIC for Penicillium marneffei; method in brief: as §4

Compound	diameter of the inhibition zone (DIZ) (Staphylococcus aureus [1]) [mm]	diameter of the inhibition zone (DIZ) (Streptococcus pyogenes [2]) [mm]	MIC (Klebsiella pneumoniae [3]) [µg/mL]	MIC (Pseudomonas aeruginosa [4]) [µg/mL]	MBC (Klebsiella pneumoniae [5]) [µg/mL]	MIC (Staphylococcus aureus [6]) [µg/mL]	MFC (Aspergillus fumigatus [7]) [µg/mL]	MIC (Aspergillus fumigatus [7]) [µg/mL]	MFC [8] [µg/mL]	MIC [8] [µg/mL]	MFC (Candida albicans [9]) [µg/mL]	MIC (Candida albicans [9]) [µg/mL]	diameter of the inhibition zone (DIZ) (Pseudomonas aeruginosa [10]) [mm]	Ratio (Candida albicans [11])	MBC (Streptococcus pyogenes [12]) [µg/mL]	Ratio [13]	MIC (Escherichia coli [14]) [µg/mL]	diameter of the inhibition zone (DIZ) (Klebsiella pneumoniae [15]) [mm]	MIC (Streptococcus pyogenes [16]) [µg/mL]	MFC (Talaromyces marneffei [17]) [µg/mL]	further results
CCCCCCCC/C=C\CCCCCCCc1nnc(Nc2ccccc2)o1	15.3	15.6	12.5 (≈ 31.4 µM)	12.5 (≈ 31.4 µM)	50 (≈ 126 µM)	12.5 (≈ 31.4 µM)	12.5 (≈ 31.4 µM)	6.25 (≈ 15.7 µM)	25 (≈ 62.9 µM)	12.5 (≈ 31.4 µM)	25 (≈ 62.9 µM)	6.25 (≈ 15.7 µM)	19.3	4	25 (≈ 62.9 µM)	2	12.5 (≈ 31.4 µM)	14.9	25 (≈ 62.9 µM)	25 (≈ 62.9 µM)	MIC (Talaromyces marneffei [17]): 6.25 µg/mL (≈ 15.7 µM); diameter of the inhibition zone (DIZ) (Aspergillus fumigatus [18]): 23.1 mm; MBC (Escherichia coli [19]): 50 µg/mL (≈ 126 µM); MBC (Staphylococcus aureus [20]): 50 µg/mL (≈ 126 µM); diameter of the inhibition zone (DIZ) [21]: 20.2 mm; MBC (Pseudomonas aeruginosa [22]): 50 µg/mL (≈ 126 µM); diameter of the inhibition zone (DIZ) (Escherichia coli [23]): 17.5 mm; Ratio (Aspergillus fumigatus [24]): 2; diameter of the inhibition zone (DIZ) (Candida albicans [25]): 26.1 mm; diameter of the inhibition zone (DIZ) (Talaromyces marneffei [26]): 15.9 mm; Ratio (Talaromyces marneffei [27]): 4
CCCCC/C=C\CCC(O)CCCCCCCc1nnc(Nc2ccccc2)s1 (configuration not stated)	20.8	21.1	6.25 (≈ 14.5 µM)	6.25 (≈ 14.5 µM)	6.25 (≈ 14.5 µM)	6.25 (≈ 14.5 µM)	50 (≈ 116 µM)	25 (≈ 58.2 µM)	100 (≈ 233 µM)	25 (≈ 58.2 µM)	50 (≈ 116 µM)	25 (≈ 58.2 µM)	25.9	2	25 (≈ 58.2 µM)	4	6.25 (≈ 14.5 µM)	19.9	6.25 (≈ 14.5 µM)	100 (≈ 233 µM)	MIC (Talaromyces marneffei [17]): 25 µg/mL (≈ 58.2 µM); diameter of the inhibition zone (DIZ) (Aspergillus fumigatus [18]): 21.8 mm; MBC (Escherichia coli [19]): 12.5 µg/mL (≈ 29.1 µM); MBC (Staphylococcus aureus [20]): 12.5 µg/mL (≈ 29.1 µM); diameter of the inhibition zone (DIZ) [21]: 19 mm; MBC (Pseudomonas aeruginosa [22]): 25 µg/mL (≈ 58.2 µM); diameter of the inhibition zone (DIZ) (Escherichia coli [23]): 22.9 mm; Ratio (Aspergillus fumigatus [24]): 2; diameter of the inhibition zone (DIZ) (Candida albicans [25]): 24.9 mm; diameter of the inhibition zone (DIZ) (Talaromyces marneffei [26]): 15.2 mm; Ratio (Talaromyces marneffei [27]): 4
